Bioassay records from PubChem BioAssay.
The list is not random: actives were taken first. Their share in the collection is about 3.7%.
HCV core dimer – blocks dimerization of HCV core protein; TR-FRET GST/Flag-core106 dimerization, 1536-well; inhibition, % at 5 µM; 0.33% of 300,000 active;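 active means inhibition above the mean of all tested compounds plus 3 SD, set per screening campaign, cut at about 45% in these data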
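Assay system: Tagged HCV core106 pair (GST and Flag) | Buffer or medium: KF-containing HEPES buffer, pH 7.45, DTT, CHAPS, BSA | Also added: Eu donor and XL665 acceptor anti-tag antibodies | Dosing: One concentration, 5 µM, in 0.5% DMSO | Timing: 4 h at 22.5 °C | Technique: TR-FRET 671 and 617 nm emission | Repeats: Singlicate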
rCAG RNA binder – r(CAG) repeat RNA binding; TO-PRO-1 dye displacement fluorescence; inhibition, % at 3 µM; 1.3% of 370,000 active;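 active means inhibition above the plate cutoff, the mean of all test compounds on that plate plus 3 SD, cut at about 35% in these data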;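 further: 0% = DMSO alone and 100% = 100 µM mitoxantrone as full dye displacement; higher means more dye released from RNA so lower well fluorescence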
TAAR1 agonist – agonists of human TAAR1. Q96RJ0. CHO RD-HGA16 TAAR1, Fluo-8 calcium fluorescence; vehicle wells 0%, saturating PEA agonist 100%. activation, % at 3 µM. 0.99% of 360,000 active. AID 624467;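 active means activation above the mean activation of all test compounds in the run plus 3 SD, cut at about 38% in these data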
Target sequence (Q96RJ0 whole entry, looked up): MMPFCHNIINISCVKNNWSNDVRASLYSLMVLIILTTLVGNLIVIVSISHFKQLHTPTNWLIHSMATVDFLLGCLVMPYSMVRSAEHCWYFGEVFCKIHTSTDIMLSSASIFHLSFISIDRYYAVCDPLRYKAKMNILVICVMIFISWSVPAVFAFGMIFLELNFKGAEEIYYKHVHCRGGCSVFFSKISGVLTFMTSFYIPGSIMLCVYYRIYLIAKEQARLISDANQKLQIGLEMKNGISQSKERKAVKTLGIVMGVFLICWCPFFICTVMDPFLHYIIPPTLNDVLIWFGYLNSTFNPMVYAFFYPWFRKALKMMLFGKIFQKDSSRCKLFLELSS
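Test system: RD-HGA16 (CHO) cells co-expressing Gα16 and hTAAR1; dosing: one-point dosing at 3 µM (nominal); timing: 17-24 h seeding, 75 min 37 °C dye, 30 min RT; signal: kinetic Fluo-8 calcium fluorescence; read-out basis: % activation relative to PEA EC100 response; controls: DMSO and PEA EC100; replicates: n 1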
HCV NS3 hel inh – HCV NS3 helicase inhibition | NS3 helicase DNA unwinding, Cy5 molecular beacon fluorescence | inhibition, % at 10.9 µM | 0.56% of 290,000 active | AID 1800;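 active means inhibition above the mean of all tested compounds plus 3 SD, set per campaign, cut at about 35% in these data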;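 further: 0% = DMSO wells and 100% = thioflavine S control wells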
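Material: hepatitis C virus NS3 helicase domain fragment enzyme; measured by: Cy5 fluorescence, 0 and 60 min reads; control set: DMSO and thioflavine S; incubation: 60 min unwinding reaction at 25 °C after ATP addition; read-out basis: % inhibition from 60/0 min fluorescence ratio, DMSO 0%, thioflavine S 100%; repeats: singlicate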
TAAR1 antagonist – antagonists of human TAAR1; AID 624466; inhibition, % at 3 µM; CHO RD-HGA16 TAAR1, Fluo-8 calcium fluorescence, antagonist; Q96RJ0; 1.5% of 360,000 active;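 active means inhibition above a per-plate cutoff, the mean inhibition of test compounds on that plate plus 3 SD, cut at about 49% in these data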;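 further: 0% = DMSO plus EC80 beta-PEA response and 100% = DMSO alone without agonist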
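Test system: CHO RD-HGA16 cells bearing hTAAR1 | Reagent: β-PEA, EC80 | Compound dosing: 3 µM, single point | Schedule: Dye loading 75 min at 37 °C, then 30 min room temperature | Signal: Calcium fluorescence with Fluo-8 | Evaluation: Percent inhibition of PEA-evoked calcium signal, max/basal emission ratio | Control set: DMSO-only wells and EC80 β-PEA-stimulated wells | Repeats: Singlicate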
rCAG binder conf – r(CAG) RNA repeat binding, confirmation; 70% of 4,300 active; inhibition, % at 3 µM; TO-PRO-1 dye displacement fluorescence; shares compounds with rCAG RNA binder;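 active means inhibition above a per-plate cutoff, the mean inhibition of sample wells plus 3 SD, cut at about 35% in these data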;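 further: loss of TO-PRO-1 fluorescence as compound displaces dye from 1x1 AA loop RNA; 0% = DMSO only wells and 100% = 100 µM mitoxantrone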
DNA CAG counter – DNA CAG dye complex inhibition counter-screen | inhibition, % at 3 µM | 94% of 4,300 active | d(CAG) DNA oligo TO-PRO-1 dye displacement, fluorescence | shares compounds with rCAG RNA binder;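 active means inhibition above its plate's cutoff, the mean test-well inhibition plus 3 SD, cut at about 4.8% in these data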;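 further: 0% = DNA dye mix with DMSO and 100% = 100 µM mitoxantrone; hits displace the dye from DNA and so lower well fluorescence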
* = called active by the depositor.

Screening NC(=O)c1ccccc1NC(=O)/C=C/c1ccc(Cl)cc1 returned HCV core dimer 2, rCAG RNA binder 3, TAAR1 agonist 2, HCV NS3 hel inh 5 and TAAR1 antagonist 11.
Screening N#CC(C#N)=C1C=CC=CN1/C(=C\c1ccccc1)C(=O)c1cccs1 returned HCV core dimer 7, rCAG RNA binder 3, TAAR1 agonist 2, HCV NS3 hel inh -2 and TAAR1 antagonist 13.
For COc1cccc(/C=C(/C#N)c2ccc(F)cc2)c1OCc1cccc(C(=O)O)c1 the results were HCV core dimer 9, rCAG RNA binder 51*, TAAR1 agonist -2, HCV NS3 hel inh 16, TAAR1 antagonist -32, rCAG binder conf 49* and DNA CAG counter 15*.
Screening CCCCNC(=O)C[C@H]1C[C@@]2(C(=O)OC)C(=C[C@H](COCc3ccccc3)O[C@@H]2C)N(Cc2ccc3c(c2)OCO3)C1=O returned rCAG RNA binder 2, TAAR1 agonist 0 and TAAR1 antagonist -10.
For Cc1ccc2c(C)c(C(=O)Nc3ccc(S(=O)(=O)Nc4onc(C)c4C)cc3)oc2c1 the results were HCV core dimer 16, rCAG RNA binder 79*, TAAR1 agonist 0, HCV NS3 hel inh -19, TAAR1 antagonist -15, rCAG binder conf 74* and DNA CAG counter 40*.
Screening S=C(Nc1cccc(Br)c1)OC1CCC12CCC(c1ccccc1)CC2 (stereo not drawn) returned rCAG RNA binder 2.
`O=C(Nc1ccccc1)c1cc(C2CCCN(C(=O)CCc3ccccc3)C2)on1` (stereo not drawn) gave rCAG RNA binder -1, TAAR1 agonist 1 and TAAR1 antagonist -14.
Screening C=CCC[C@H](Cc1ccc(F)cc1)C(=O)OC[C@H](Cc1c[nH]c2ccccc12)NC(=O)[C@@H](CC=C)CC(=O)N[C@@H](CO)Cc1ccccc1 returned rCAG RNA binder 1, TAAR1 agonist 4 and TAAR1 antagonist 2.
CCc1cc(=O)oc2cc(C)cc(OCC(=O)N[C@@H](CSCc3ccccc3)C(=O)O)c12 was read as HCV core dimer 1, rCAG RNA binder 47*, TAAR1 agonist 0, HCV NS3 hel inh 14, TAAR1 antagonist -1, rCAG binder conf 40* and DNA CAG counter 8.3*.
`O=C(CCc1ccccc1)Nc1cc(NC(=O)CCc2ccccc2)cc(C(=O)O)c1` gave HCV core dimer -4, rCAG RNA binder 40*, TAAR1 agonist 6, HCV NS3 hel inh 15, TAAR1 antagonist 12, rCAG binder conf 27 and DNA CAG counter 4.
COc1ccc(CN2C/C(=C/C3=CCCCC3)N(C(=O)OCc3ccccc3)C2=N)c(OC)c1 was read as rCAG RNA binder 6.
Screening Cc1noc(NS(=O)(=O)c2ccc(NC(=O)CSc3nc4ccccc4s3)cc2)c1C returned HCV core dimer -1, rCAG RNA binder 70*, TAAR1 agonist 5, HCV NS3 hel inh 14, TAAR1 antagonist 0, rCAG binder conf 61* and DNA CAG counter 25*.
Screening COc1ccc(/C=C2/SC(=S)N(NS(=O)(=O)c3ccc(C)cc3)C2=O)cc1 returned HCV core dimer -1, rCAG RNA binder 84*, TAAR1 agonist 6, HCV NS3 hel inh 14, TAAR1 antagonist 20, rCAG binder conf 84* and DNA CAG counter 47*.
Screening CC1(C)CC(=O)C(C=NCCc2ccccn2)=C(O)C1 returned HCV core dimer -5, rCAG RNA binder 0, TAAR1 agonist 16, HCV NS3 hel inh 2 and TAAR1 antagonist -7.
Screening COc1ccc(C(=O)c2sc(Nc3ccccc3)c(C(=O)Nc3ccc(OC)c(OC)c3)c2N)cc1 returned HCV core dimer 25, rCAG RNA binder 22, TAAR1 agonist 7, HCV NS3 hel inh 4 and TAAR1 antagonist 21.
For NC(=NCCc1c[nH]c2ccccc12)NC(=O)OCc1ccccc1 the results were rCAG RNA binder 2.
O=C(NNc1nc2c(F)cccc2s1)c1ccc(F)cc1 was read as HCV core dimer -2, rCAG RNA binder 3, TAAR1 agonist 19, HCV NS3 hel inh 0 and TAAR1 antagonist 7.
`Cc1cc(-n2c(C)cc(C(=O)CSc3[nH]c(=O)cc(C(F)(F)F)c3C#N)c2C)no1` gave rCAG RNA binder 42*, TAAR1 agonist 4, TAAR1 antagonist -3, rCAG binder conf 38* and DNA CAG counter 9.1*.
For O=C(Cn1cc(COc2ccc(Cl)c(Cl)c2)nn1)NS(=O)(=O)c1ccccc1OC(F)(F)F the results were rCAG RNA binder 62*, TAAR1 agonist 9, TAAR1 antagonist -14, rCAG binder conf 48* and DNA CAG counter 16*.
COc1ccc(/C=C2\C(=O)N(c3nc(-c4ccc(Br)cc4)cs3)N=C2c2ccccc2)cc1 was read as HCV NS3 hel inh 23.
For COc1ccc(/C=N/S(=O)(=O)c2cccs2)cc1 the results were HCV core dimer -3, rCAG RNA binder -2, TAAR1 agonist 2, HCV NS3 hel inh 1 and TAAR1 antagonist 18.
Cc1ccc(-n2c(SCC(=O)Nc3ccc(Cl)cc3)nc(O)cc2=O)cc1 was read as HCV core dimer 1, rCAG RNA binder 37*, TAAR1 agonist 4, HCV NS3 hel inh 4, TAAR1 antagonist -22, rCAG binder conf 25 and DNA CAG counter 10*.
For CC(C)(C)OC(=O)[C@H]1[C@H](c2ccc([N+](=O)[O-])cc2)C2(C(=O)c3ccccc3C2=O)C2c3ccccc3C=NN21 (stereo partly drawn) the results were HCV core dimer 15, rCAG RNA binder 36*, TAAR1 agonist -1, HCV NS3 hel inh 18, TAAR1 antagonist 1, rCAG binder conf 22 and DNA CAG counter 9.9*.
Screening O=C(CSc1nc(O)cc(=O)[nH]1)Nc1ccc2c(c1)CCC2 returned HCV core dimer 1, rCAG RNA binder 49*, TAAR1 agonist 3, HCV NS3 hel inh 4, TAAR1 antagonist 5, rCAG binder conf 12 and DNA CAG counter 6.0*.
For CCCN(CCC)S(=O)(=O)c1ccc(NS(=O)(=O)c2ccc(F)cc2)cc1 the results were HCV core dimer -1, rCAG RNA binder 46*, TAAR1 agonist 12, HCV NS3 hel inh 3, TAAR1 antagonist 9, rCAG binder conf 35* and DNA CAG counter 8.4*.
Screening CC(C)N(C(=O)CSc1nn2c(=O)c(C(C)(C)C)nnc2s1)c1ccccc1 returned HCV core dimer 1, rCAG RNA binder -4, TAAR1 agonist 5, HCV NS3 hel inh 5 and TAAR1 antagonist 12.
Cc1ccc([C@H]2C(C(=O)O)=CC[C@@H](c3ccc(Cl)c(Cl)c3)N2S(=O)(=O)c2ccc(C)cc2)cc1 was read as rCAG RNA binder 88*, TAAR1 agonist 1, TAAR1 antagonist -8, rCAG binder conf 85* and DNA CAG counter 54*.
